Residues, ends and D or L forms follow the SMILES beside them. *: point of attachment. X3 = OC[C@H]1O[C@H](*)[C@H](O)[C@H](O)[C@@H]1O
Columns and labels:
[1] = Half life to evaluate susceptibility to enzymatic hydrolysis by incubating at 37 degree C in culture medium.; assay type: ADME
Method in brief: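 Peptide (5 mg in acetonitrile/H₂O 1:1, 50 μL) added to 0.5 mL RPMI containing 10% fetal calf serum and incubated at 37 °C for up to 360 min. Reaction stopped with ethanol and centrifuged, then supernatant analysed by RP-HPLC. T1/2 taken from a least-squares linear regression of log nonapeptide concentration versus time, using at least five points.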

[2] = Half life to evaluate susceptibility to enzymatic hydrolysis by incubating at 37 degree C in human plasma; assay type: ADME
Method in brief: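 Peptide (5 mg in acetonitrile/H₂O 1:1, 50 μL) mixed into 0.5 mL heparinized human plasma and incubated at 37 °C for up to 360 min. Ethanol added to stop the reaction, then centrifugation and RP-HPLC of the supernatant. Half-life obtained by least-squares linear regression of log nonapeptide concentration against time, with at least five time points.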

Compound: CSCC[C@@H](NC(=O)[C@@H](NC(=O)[C@H](CC(C)C)NC(=O)[C@H](CC(C)C)NC(=O)CNC(=O)[C@H](C)NC(=O)[C@H](CC(C)C)NC(=O)[C@@H](N)Cc1ccc(O)cc1)[C@@H](C)O)C(=O)N[C@H](C(=O)O)C(C)C
- half-life [1]: > 6 h
- half-life [2]: 0.597 h

Compound: CSCC[C@H](NC(=O)[C@@H](NC(=O)[C@H](CC(C)C)NC(=O)[C@H](CC(C)C)NC(=O)CNC(=O)[C@H](C)NC(=O)[C@H](CC(C)C)NC(=O)[C@@H](N)Cc1ccc(O)cc1)[C@@H](C)O)C(=O)N[C@H](C(=O)O)C(C)C
- half-life [1]: 1.37 h
- half-life [2]: 0.212 h

Compound: CSCC[C@H](NC(=O)[C@@H](NC(=O)[C@H](CC(C)C)NC(=O)[C@H](CC(C)C)NC(=O)CNC(=O)[C@H](C)NC(=O)[C@H](CC(C)C)NC(=O)[C@@H](N)Cc1ccc(O)cc1)[C@@H](C)O)C(=O)N[C@@H](C(=O)O)C(C)C
- half-life [1]: > 6 h
- half-life [2]: 4.53 h

Compound: CSCC[C@H](NC(=O)[C@@H](NC(=O)[C@H](CC(C)C)NC(=O)[C@H](CC(C)C)NC(=O)CNC(=O)[C@H](C)NC(=O)[C@H](CC(C)C)NC(=O)[C@@H](N)Cc1ccc(O)cc1)[C@@H](C)O[C@H]1O[C@H](CO)[C@@H](O)[C@@H](O)[C@H]1O)C(=O)N[C@H](C(=O)O)C(C)C (H-YLAGLLT(X3)MV-OH)
- half-life [1]: > 6 h
- half-life [2]: 1.01 h

Compound: CSCC[C@H](NC(=O)[C@@H](NC(=O)[C@H](CC(C)C)NC(=O)[C@H](CC(C)C)NC(=O)CNC(=O)[C@H](C)NC(=O)[C@H](CC(C)C)NC(=O)[C@@H](N)Cc1ccc(O)cc1)[C@@H](C)O)C(=O)N(CC(=O)O)C(C)C (HELM PEPTIDE1{Y.L.A.G.L.L.T.M.[CC(C)N(CC(=O)O)[*:1]]}$$$$V2.0)
- half-life [1]: > 6 h
- half-life [2]: > 6 h

Compound: CSCC[C@H](NC(=O)[C@@H](NC(=O)[C@H](CC(C)C)NC(=O)[C@H](CC(C)C)NC(=O)CNC(=O)[C@H](C)NC(=O)[C@H](CC(C)C)NC(=O)[C@@H](N)Cc1ccc(O)cc1)[C@@H](C)O)C(=O)N[C@H](CO)C(C)C (HELM PEPTIDE1{Y.L.A.G.L.L.T.M.[CC(C)[C@@H](CO)N[*:1]]}$$$$V2.0)
- half-life [1]: > 6 h
- half-life [2]: 1.66 h

Compound: CSCC[C@H](NC(=O)[C@@H](NC(=O)[C@H](CC(C)C)NC(=O)[C@H](CC(C)C)NC(=O)CNC(=O)[C@H](C)NC(=O)[C@H](CC(C)C)NC(=O)[C@@H](N)Cc1ccc(O)cc1)[C@@H](C)O)C(=O)N(C)[C@H](C(=O)O)C(C)C (HELM PEPTIDE1{Y.L.A.G.L.L.T.M.[meV]}$$$$V2.0)
- half-life [1]: > 6 h
- half-life [2]: > 6 h

Compound: CC(C)C[C@H](NC(=O)CNC(=O)[C@H](C)NC(=O)[C@H](CC(C)C)NC(=O)[C@@H](N)Cc1ccc(O)cc1)C(=O)N[C@@H](CC(C)C)C(=O)N[C@H](C(=O)N[C@@H](CC[S+](C)[O-])C(=O)N[C@H](C(=O)O)C(C)C)[C@@H](C)O (some centres not stated) (HELM PEPTIDE1{Y.L.A.G.L.L.T.[CS(=O)CC[C@H](N[*:1])C(=O)[*:2]].V}$$$$V2.0)
- half-life [1]: 1.56 h
- half-life [2]: 0.522 h

Compound: CSCCN(CC(=O)N[C@H](C(=O)O)C(C)C)C(=O)[C@@H](NC(=O)[C@H](CC(C)C)NC(=O)[C@H](CC(C)C)NC(=O)CNC(=O)[C@H](C)NC(=O)[C@H](CC(C)C)NC(=O)[C@@H](N)Cc1ccc(O)cc1)[C@@H](C)O (HELM PEPTIDE1{Y.L.A.G.L.L.T.[CSCCN(CC(=O)[*:2])[*:1]].V}$$$$V2.0)
- half-life [1]: > 6 h
- half-life [2]: 0.86 h

Compound: CSCC[C@@H](CN[C@H](C(=O)O)C(C)C)NC(=O)[C@@H](NC(=O)[C@H](CC(C)C)NC(=O)[C@H](CC(C)C)NC(=O)CNC(=O)[C@H](C)NC(=O)[C@H](CC(C)C)NC(=O)[C@@H](N)Cc1ccc(O)cc1)[C@@H](C)O (HELM PEPTIDE1{Y.L.A.G.L.L.T.[CSCC[C@@H](CN[C@H](C(=O)O)C(C)C)N[*:1]]}$$$$V2.0)
- half-life [1]: > 6 h
- half-life [2]: 5.07 h

Compound: H-YLAGLLTMV-NH2
- half-life [1]: > 6 h
- half-life [2]: 0.657 h

From ChEMBL document CHEMBL1134531, “Peptide analogues of a subdominant epitope expressed in ebv-associated tumors: synthesis and immunological activity” (J Med Chem, 2001)
